Laboratory results from ChEMBL document CHEMBL1136621 (Bioorg Med Chem Lett, 2003).

Experiments:
[1] = target: Cytidine deaminase (Homo sapiens) (UniProt P32320); experiment: Susceptibility to Cyd deaminase at a substrate concentration of 2.0 mM
[2] = target: T1, Thymidine phosphorylase (Homo sapiens) (UniProt P19971); experiment: Susceptibility to thymidine phosphorylase (ThdPase) at a substrate concentration of 1.0 mM
T1 sequence (whole entry): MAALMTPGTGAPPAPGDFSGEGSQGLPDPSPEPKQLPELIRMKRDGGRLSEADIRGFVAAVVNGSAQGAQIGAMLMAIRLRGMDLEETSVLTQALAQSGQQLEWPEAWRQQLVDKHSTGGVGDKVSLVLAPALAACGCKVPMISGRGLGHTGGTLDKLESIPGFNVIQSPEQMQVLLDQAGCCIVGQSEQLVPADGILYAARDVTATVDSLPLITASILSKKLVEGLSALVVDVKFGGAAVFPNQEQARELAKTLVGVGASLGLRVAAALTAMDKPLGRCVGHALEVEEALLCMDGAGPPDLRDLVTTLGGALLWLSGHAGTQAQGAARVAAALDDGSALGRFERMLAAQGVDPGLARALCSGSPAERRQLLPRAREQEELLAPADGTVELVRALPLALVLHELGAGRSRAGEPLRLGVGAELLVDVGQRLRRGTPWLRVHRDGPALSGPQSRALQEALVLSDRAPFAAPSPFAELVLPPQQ

[3] = tested on: carboxylesterase (Homo sapiens); experiment: Relative susceptibility to human carboxylesterase in liver and intestine (L/I ratio)
Cocaine esterase [4] = target: T2, Cocaine esterase (Homo sapiens, UniProt O00748); experiment: Susceptibility to carboxylesterase in human liver at a concentration 2.5 mM; type: tissue-based; details: 2500 µM
T2 sequence (O00748 whole entry): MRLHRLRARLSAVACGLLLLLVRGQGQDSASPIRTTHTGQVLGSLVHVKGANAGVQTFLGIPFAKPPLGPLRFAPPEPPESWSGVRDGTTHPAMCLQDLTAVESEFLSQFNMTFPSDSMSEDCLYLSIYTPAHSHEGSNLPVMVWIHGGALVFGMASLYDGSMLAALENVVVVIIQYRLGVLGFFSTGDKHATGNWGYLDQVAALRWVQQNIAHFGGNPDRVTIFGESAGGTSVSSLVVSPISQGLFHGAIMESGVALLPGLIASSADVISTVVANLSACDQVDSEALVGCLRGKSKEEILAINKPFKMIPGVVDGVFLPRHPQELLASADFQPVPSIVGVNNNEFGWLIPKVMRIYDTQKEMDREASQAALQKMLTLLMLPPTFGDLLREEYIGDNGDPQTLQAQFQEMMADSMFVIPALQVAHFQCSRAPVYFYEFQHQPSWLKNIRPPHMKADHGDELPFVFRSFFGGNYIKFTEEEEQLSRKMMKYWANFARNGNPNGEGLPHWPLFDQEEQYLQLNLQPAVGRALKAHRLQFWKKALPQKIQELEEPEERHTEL
Outline: (§1)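 Crude enzyme extracts from human liver and intestine; substrate at 2.5 mM. Conversion rate expressed as nmol/mg protein/h. L/I is the ratio of the liver rate to the intestine rate.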

Cocaine esterase [5] = target: T2, Cocaine esterase; experiment: Susceptibility to carboxylesterase in human intestine at a concentration 2.5 mM; type: tissue-based; details: 2500 µM; outline: as §1
[6] = target: T3, Dihydropyrimidine dehydrogenase [NADP(+)] (Homo sapiens, UniProt Q12882); experiment: Inhibitory activity against dihydropyrimidine dehydrogenase (DPD)
T3 sequence (Q12882 whole entry): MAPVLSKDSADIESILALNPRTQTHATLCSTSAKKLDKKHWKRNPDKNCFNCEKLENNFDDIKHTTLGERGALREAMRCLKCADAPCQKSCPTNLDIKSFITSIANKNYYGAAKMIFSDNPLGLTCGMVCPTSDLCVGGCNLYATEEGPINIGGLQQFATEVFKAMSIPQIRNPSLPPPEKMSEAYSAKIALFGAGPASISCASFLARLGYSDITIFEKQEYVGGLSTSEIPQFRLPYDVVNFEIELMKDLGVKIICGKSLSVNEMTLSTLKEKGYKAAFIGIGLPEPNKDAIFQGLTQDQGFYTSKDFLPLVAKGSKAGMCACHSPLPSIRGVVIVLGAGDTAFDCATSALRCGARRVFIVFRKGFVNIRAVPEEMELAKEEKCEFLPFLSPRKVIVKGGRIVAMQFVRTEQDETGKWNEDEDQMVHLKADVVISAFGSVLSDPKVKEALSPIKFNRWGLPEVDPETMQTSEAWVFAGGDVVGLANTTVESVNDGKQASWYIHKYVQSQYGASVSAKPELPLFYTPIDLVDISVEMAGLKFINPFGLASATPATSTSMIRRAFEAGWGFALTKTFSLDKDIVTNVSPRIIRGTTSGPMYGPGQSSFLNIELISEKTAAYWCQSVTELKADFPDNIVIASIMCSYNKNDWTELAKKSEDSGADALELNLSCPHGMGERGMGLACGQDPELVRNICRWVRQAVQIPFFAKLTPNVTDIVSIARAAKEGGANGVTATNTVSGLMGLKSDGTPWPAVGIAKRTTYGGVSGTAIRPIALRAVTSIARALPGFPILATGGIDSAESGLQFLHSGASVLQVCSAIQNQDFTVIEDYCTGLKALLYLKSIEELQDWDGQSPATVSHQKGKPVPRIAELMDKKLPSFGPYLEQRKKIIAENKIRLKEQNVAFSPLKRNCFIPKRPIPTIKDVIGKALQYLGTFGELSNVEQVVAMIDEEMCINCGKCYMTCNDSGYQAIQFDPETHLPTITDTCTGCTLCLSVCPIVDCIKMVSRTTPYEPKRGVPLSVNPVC

[7] = Ratio of tumor and plasma 5-FU concentration in HT-3 (human cervical cancer) xenograft mice on co-administration with Capecitabine; type: functional
Mus musculus [8] = experiment: Tumour concentration of 5-FU in HT-3 (human cervical cancer) xenograft mice at 1.38 mg/kg oral dose co-administered with 135 mg/kg Capecitabine; type: functional
[9] = Stability in serum determined 1 hour after treatment; type: ADME, cell-free; details: read-out: Stability
Outline: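 Compound incubated in serum; stability reported as the percentage remaining after 1 h.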

Homo sapiens [10] = species on record: Homo sapiens; experiment: Susceptibility to human liver enzyme at a concentration 2.5 mM; type: functional; outline: as §1
[11] = Stability at pH 2.0-7.4 determined 2 hours after treatment; type: physicochemical; details: buffer, read-out: Stability
Outline: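 Compound held in aqueous solution at pH 2.0–7.4 for 2 h at 37 °C. Stability reported as the percentage of compound remaining.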

Mus musculus [12] = experiment: Tumour concentration of 5-FU in HT-3 (human cervical cancer) xenograft mice at 33.7 mg/kg oral dose co-administered with 135 mg/kg Capecitabine; type: functional
Mus musculus [13] = experiment: Plasma concentration of 5-FU in HT-3 (human cervical cancer) xenograft mice at 33.7 mg/kg oral dose co-administered with 135 mg/kg Capecitabine; type: functional, organism-based
Homo sapiens [14] = species on record: Homo sapiens; experiment: Susceptibility to human intestine enzyme at a concentration 2.5 mM; type: functional; outline: as §1
Lung carcinoma cell line = experiment: Antitumor activity in human lung carcinoma; type: functional
Mus musculus [15] = experiment: Tumour concentration of 5-FU in HT-3 (human cervical cancer) xenograft mice at 135 mg/kg oral dose; type: functional
Mus musculus [16] = experiment: Plasma concentration of 5-FU in HT-3 (human cervical cancer) xenograft mice at 135 mg/kg oral dose; type: functional, organism-based; set-up: dose 135 mg/kg

Cytidine deaminase (Homo sapiens), sequence (P32320 whole entry): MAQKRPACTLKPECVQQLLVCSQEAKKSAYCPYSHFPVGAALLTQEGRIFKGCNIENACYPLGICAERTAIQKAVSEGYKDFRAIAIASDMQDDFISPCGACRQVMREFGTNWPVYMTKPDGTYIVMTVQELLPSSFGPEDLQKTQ

## C[C@H]1O[C@@H](n2cc(F)c(N)nc2=O)[C@H](O)[C@@H]1O
[1]
  Relative susceptibility: 1

## C[C@H]1O[C@@H](n2cc(C#N)c(=O)[nH]c2=O)[C@H](O)C1O (single isomer, unassigned)
[2]
  Relative susceptibility: < 0.01

## CCCCCOC(=O)Nc1nc(=O)n([C@@H]2O[C@H](C)[C@@H](O)[C@H]2O)cc1I
[3]
  Susceptibilty Ratio (Liver/Intestine): 5
Cocaine esterase [4]
  Susceptibility: 90 nmol/mg protein/h
Cocaine esterase [5]
  Susceptibility: 18 nmol/mg protein/h

## C[C@H]1O[C@@H](n2cc(I)c(=O)[nH]c2=O)[C@H](O)C1O (single isomer, unassigned)
[2]
  Relative susceptibility: 2.3

## C#Cc1cn([C@@H]2O[C@H](C)[C@@H](O)[C@H]2O)c(=O)nc1N
[1]
  Relative susceptibility: 0.034

## Oc1ncc(/C=C/c2ccccc2)c(O)n1
[6]
  IC50: 43 nM

## C#Cc1c[nH]c(=O)[nH]c1=O
[6]
  IC50: 14 nM

## C[C@H]1O[C@@H](n2cc(F)c(=O)[nH]c2=O)[C@H](O)C1O (single isomer, unassigned)
[2]
  Relative susceptibility: 1

## C=Cc1cn([C@@H]2O[C@H](C)C(O)[C@H]2O)c(=O)[nH]c1=O (single isomer, unassigned)
[2]
  Relative susceptibility: 0.2

## C[C@H]1O[C@@H](n2cc(I)c(N)nc2=O)[C@H](O)[C@@H]1O
[1]
  Relative susceptibility: 0.33

## C=Cc1cn([C@@H]2O[C@H](C)[C@@H](O)[C@H]2O)c(=O)nc1NC(=O)OCCCCC
[3]
  Susceptibilty Ratio (Liver/Intestine): > 22
Cocaine esterase [4]
  Susceptibility: 110 nmol/mg protein/h
Cocaine esterase [5]
  Susceptibility: < 5 nmol/mg protein/h

## C[C@H]1O[C@@H](n2cc(Cc3cccc(OCc4ccccc4)c3)c(=O)[nH]c2=O)[C@H](O)C1O (single isomer, unassigned)
[2]
  Relative susceptibility: < 0.01

## C[C@H]1O[C@@H](n2cc(/C=C/c3ccccc3)c(=O)[nH]c2=O)[C@H](O)C1O (single isomer, unassigned)
[2]
  Relative susceptibility: < 0.01

## O=c1[nH]cc(Cc2cccc(OCc3ccccc3)c2)c(=O)[nH]1
[6]
  IC50: 97 nM

## C=Cc1cnc(O)nc1O
[7]
  Ratio_tumour/plasma: 3.8
[6]
  IC50: 89 nM
Mus musculus [8]
  Tumour_[5-FU]: 12 nmol/g

## O=c1[nH]cc(I)c(=O)[nH]1
[6]
  IC50: 220 nM

## C#Cc1cn([C@@H]2O[C@H](C)C(O)[C@H]2O)c(=O)[nH]c1=O (single isomer, unassigned)
[2]
  Relative susceptibility: 5

## C=Cc1cn([C@@H]2O[C@H](C)[C@@H](OC(C)=O)[C@H]2OC(C)=O)c(=O)nc1N
[9]
  remaining at 1 h: 61%
Homo sapiens [10]
  Susceptibility: 130 nmol/mg protein/h
[7]
  Ratio_tumour/plasma: 13
[11]
  remaining at 2 h: 100%
Mus musculus [12]
  Tumour_[5-FU]: 13 nmol/g
Mus musculus [13]
  Plasma [5-FU]: 1 nmol/mL
Homo sapiens [14]
  Susceptibility: 28 nmol/mg protein/h

## CCCCCOC(=O)Nc1nc(=O)n([C@@H]2O[C@H](C)[C@@H](O)[C@H]2O)cc1F [CAPECITABINE]
Lung carcinoma cell line
  Activity: 377 mg/kg
Mus musculus [15]
  Tumour_[5-FU]: 3.5 nmol/g
Mus musculus [16]
  Plasma [5-FU]: 0.62 nmol/mL
Cocaine esterase [4]
  Susceptibility: 79 nmol/mg protein/h
Cocaine esterase [5]
  Susceptibility: 5.3 nmol/mg protein/h

## N#Cc1c[nH]c(=O)[nH]c1=O
[6]
  IC50: 200 nM

## C=Cc1cn([C@@H]2O[C@H](C)[C@@H](O)[C@H]2O)c(=O)nc1N
[1]
  Relative susceptibility: 0.14
